Experimental data: ChEMBL document CHEMBL3044709, “Antimicrobial furostanol saponins from the seeds of Capsicum annuum L. var. acuminatum” (2002)
Converted amounts (≈) assume the structure as drawn.

Columns and labels:
Type in all cases: functional
Stutzerimonas stutzeri = test: Antimicrobial activity against Pseudomonas stutzeri ATCC 962 after 48 hr by agar dilution method; details: ATCC 962, 48 h
Method in brief: (§1)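 Agar dilution on standard plate count agar: 0.5 mL of a 2-fold serial dilution of sample mixed into 9.5 mL medium, poured into Petri dishes, organism streaked on the surface. Incubated at 28 °C (36 and 48 h). MIC is the lowest tested concentration with no visible growth.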

[1] = tested on: Limosilactobacillus fermentum; test: Antimicrobial activity against Lactobacillus fermentum DSM 20052 after 48 hr by agar dilution method; details: DSM 20052, 48 h; method in brief: as §1
Enterococcus faecalis = test: Antimicrobial activity against Enterococcus faecalis DSM 2570 after 48 hr by agar dilution method; details: DSM 2570, 48 h; method in brief: as §1
Pseudomonas aeruginosa = test: Antimicrobial activity against Pseudomonas aeruginosa DSM 1117 after 48 hr by agar dilution method; details: DSM 1117, 48 h; method in brief: as §1
[2] = tested on: Lactiplantibacillus plantarum; test: Antimicrobial activity against Lactobacillus plantarum DSM 20174 after 48 hr by agar dilution method; details: DSM 20174, 48 h; method in brief: as §1
Bacillus licheniformis = test: Antimicrobial activity against Bacillus licheniformis DSM 13=ATCC 14580 after 48 hr by agar dilution method; details: DSM 13 = ATCC 14580, 48 h; method in brief: as §1
Bacillus cereus = test: Antimicrobial activity against Bacillus cereus DSM 345 after 48 hr by agar dilution method; details: DSM 345, 48 h; method in brief: as §1
Escherichia coli [3] = test: Antimicrobial activity against Escherichia coli ATCC 35346 after 48 hr by agar dilution method; details: ATCC 35346, 48 h; method in brief: as §1
Staphylococcus aureus = test: Antimicrobial activity against Staphylococcus aureus subsp. aureus DSM 346 after 48 hr by agar dilution method; details: DSM 346, 48 h; method in brief: as §1
Micrococcus luteus = test: Antimicrobial activity against Micrococcus luteus DSM 348 after 48 hr by agar dilution method; details: DSM 348, 48 h; method in brief: as §1
Escherichia coli [4] = test: Antimicrobial activity against Escherichia coli DSM 682 after 48 hr by agar dilution method; details: DSM 682, 48 h; method in brief: as §1
Lacticaseibacillus casei = test: Antimicrobial activity against Lactobacillus casei DSM 20011 after 48 hr by agar dilution method; details: DSM 20011, 48 h; method in brief: as §1
Bacillus subtilis = test: Antimicrobial activity against Bacillus subtilis DSM 345 after 48 hr by agar dilution method; details: DSM 345, 48 h; method in brief: as §1
[5] = tested on: Staphylococcus epidermidis; test: Antimicrobial activity against Staphylococcus epidermidis DSM 1798 after 48 hr by agar dilution method; details: DSM 1798, 48 h; method in brief: as §1
[6] = tested on: Lacticaseibacillus rhamnosus; test: Antimicrobial activity against Lactobacillus rhamnosus DSM 20021 after 48 hr by agar dilution method; details: DSM 20021, 48 h; method in brief: as §1
Rhizopus arrhizus = test: Antimicrobial activity against Rhizopus oryzae ATCC 56536 after 48 hr by agar dilution method; details: ATCC 56536, 48 h
Method in brief: (§2)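 Fungi tested by agar dilution in malt agar. Serial 2-fold sample dilutions (0.5 mL) were mixed with 9.5 mL medium and plated, then streaked with the organism. Incubation at 28 °C for 36 and 48 h. MIC is the lowest tested concentration without growth.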

Setophoma terrestris = test: Antimicrobial activity against Setophoma terrestris ATCC 11321 after 48 hr by agar dilution method; details: ATCC 11321, 48 h; method in brief: as §2
Penicillium expansum = test: Antimicrobial activity against Penicillium expansum ATCC 7861 after 48 hr by agar dilution method; details: ATCC 7861, 48 h; method in brief: as §2
Trichoderma viride = test: Antimicrobial activity against Hypocrea rufa ATCC 28020 after 48 hr by agar dilution method; details: ATCC 28020, 48 h; method in brief: as §2

Row | Compound | MIC (Stutzerimonas stutzeri) [µg/mL] | MIC [1] [µg/mL] | MIC (Enterococcus faecalis) [µg/mL] | MIC (Pseudomonas aeruginosa) [µg/mL] | MIC [2] [µg/mL] | MIC (Bacillus licheniformis) [µg/mL] | MIC (Bacillus cereus) [µg/mL] | MIC (Escherichia coli [3]) [µg/mL] | MIC (Staphylococcus aureus) [µg/mL] | MIC (Micrococcus luteus) [µg/mL] | MIC (Escherichia coli [4]) [µg/mL] | MIC (Lacticaseibacillus casei) [µg/mL] | MIC (Bacillus subtilis) [µg/mL] | MIC [5] [µg/mL] | MIC [6] [µg/mL] | MIC (Rhizopus arrhizus) [µg/mL] | MIC (Setophoma terrestris) [µg/mL] | MIC (Penicillium expansum) [µg/mL] | MIC (Trichoderma viride) [µg/mL]
1 | COC1(CC[C@@H](C)CO[C@@H]2O[C@H](CO)[C@@H](O)[C@H](O)[C@H]2O)O[C@H]2C[C@H]3[C@@H]4CC[C@H]5C[C@@H](O[C@@H]6O[C@H](CO)[C@H](O[C@@H]7O[C@H](CO)[C@@H](O)[C@H](O[C@@H]8OC[C@@H](O)[C@H](O)[C@H]8O)[C@H]7O[C@@H]7O[C@H](CO)[C@@H](O)[C@H](O[C@@H]8O[C@H](CO)[C@@H](O)[C@H](O)[C@H]8O)[C@H]7O)[C@H](O)[C@H]6O)CC[C@]5(C)[C@H]4CC[C@]3(C)[C@H]2[C@@H]1C (stereo not given in full) [22-O-METHYL-CAPSICOSIDE D] | > 1000 | 1000 (≈ 719 µM) | > 1000 | > 1000 | 1000 (≈ 719 µM) | > 1000 | 1000 (≈ 719 µM) | 1000 (≈ 719 µM) | > 1000 | > 1000 | 1000 (≈ 719 µM) | 1000 (≈ 719 µM) | > 1000 | > 1000 | 1000 (≈ 719 µM) |  |  |  | 
2 | C=C[C@](C)(CC/C=C(\C)CC/C=C(\C)CC/C=C(/C)CO[C@@H]1O[C@@H](C)[C@H](O)[C@@H](O[C@@H]2O[C@H](CO[C@@H]3O[C@@H](C)[C@H](O)[C@@H](O)[C@H]3O)[C@@H](O)[C@H](O)[C@H]2O)[C@H]1O)O[C@@H]1O[C@H](CO)[C@@H](O)[C@H](O)[C@H]1O[C@@H]1O[C@H](CO)[C@@H](O)[C@H](O)[C@H]1O [CAPSIANOSIDE II] | > 1000 | 1000 (≈ 921 µM) | > 1000 | > 1000 | 1000 (≈ 921 µM) | > 1000 | 1000 (≈ 921 µM) | 1000 (≈ 921 µM) | > 1000 | > 1000 | 1000 (≈ 921 µM) | 1000 (≈ 921 µM) | > 1000 | > 1000 | 1000 (≈ 921 µM) | 1000 (≈ 921 µM) | 1000 (≈ 921 µM) | 1000 (≈ 921 µM) | 1000 (≈ 921 µM)
3 | C[C@H](CCC1(O)O[C@H]2C[C@H]3[C@@H]4CC[C@H]5C[C@@H](O[C@@H]6O[C@H](CO)[C@H](O[C@@H]7O[C@H](CO)[C@@H](O)[C@H](O[C@@H]8O[C@H](CO)[C@@H](O)[C@H](O)[C@H]8O)[C@H]7O[C@@H]7O[C@H](CO)[C@@H](O)[C@H](O[C@@H]8O[C@H](CO)[C@@H](O)[C@H](O)[C@H]8O)[C@H]7O)[C@H](O)[C@H]6O)[C@H](O)C[C@]5(C)[C@H]4CC[C@]3(C)[C@H]2[C@@H]1C)CO[C@@H]1O[C@H](CO)[C@@H](O)[C@H](O)[C@H]1O (stereo not given in full) [CAPSICOSIDE A] | > 1000 | 1000 (≈ 702 µM) | > 1000 | > 1000 | 1000 (≈ 702 µM) | > 1000 | 1000 (≈ 702 µM) | 1000 (≈ 702 µM) | > 1000 | > 1000 | 1000 (≈ 702 µM) | 1000 (≈ 702 µM) | > 1000 | > 1000 | 1000 (≈ 702 µM) | 1000 (≈ 702 µM) | 1000 (≈ 702 µM) | 1000 (≈ 702 µM) | > 1000
4 | C[C@H](CCC1(O)O[C@H]2C[C@H]3[C@@H]4CC[C@H]5C[C@@H](O[C@@H]6O[C@H](CO)[C@H](O[C@@H]7O[C@H](CO)[C@@H](O)[C@H](O[C@@H]8OC[C@@H](O)[C@H](O)[C@H]8O)[C@H]7O[C@@H]7O[C@H](CO)[C@@H](O)[C@H](O[C@@H]8O[C@H](CO)[C@@H](O)[C@H](O)[C@H]8O)[C@H]7O)[C@H](O)[C@H]6O)CC[C@]5(C)[C@H]4CC[C@]3(C)[C@H]2[C@@H]1C)CO[C@@H]1O[C@H](CO)[C@@H](O)[C@H](O)[C@H]1O (stereo not given in full) [CAPSICOSIDE D] | > 1000 | 1000 (≈ 726 µM) | > 1000 | > 1000 | 1000 (≈ 726 µM) | > 1000 | 1000 (≈ 726 µM) | 1000 (≈ 726 µM) | > 1000 | > 1000 | 1000 (≈ 726 µM) | 1000 (≈ 726 µM) | > 1000 | > 1000 | 1000 (≈ 726 µM) | 1000 (≈ 726 µM) | 1000 (≈ 726 µM) | > 1000 | > 1000
5 | C[C@H](CCC1(O)O[C@H]2C[C@H]3[C@@H]4CC[C@H]5C[C@@H](O[C@@H]6O[C@H](CO)[C@H](O[C@@H]7O[C@H](CO)[C@@H](O)[C@H](O[C@@H]8O[C@H](CO)[C@@H](O)[C@H](O)[C@H]8O)[C@H]7O[C@@H]7O[C@H](CO)[C@@H](O)[C@H](O[C@@H]8O[C@H](CO)[C@@H](O)[C@H](O)[C@H]8O)[C@H]7O)[C@H](O)[C@H]6O)CC[C@]5(C)[C@H]4CC[C@]3(C)[C@H]2[C@@H]1C)CO[C@@H]1O[C@H](CO)[C@@H](O)[C@H](O)[C@H]1O (stereo not given in full) [CAPSICOSIDE G] | > 1000 | 1000 (≈ 710 µM) | > 1000 | > 1000 | 1000 (≈ 710 µM) | > 1000 | 1000 (≈ 710 µM) | 1000 (≈ 710 µM) | > 1000 | > 1000 | 1000 (≈ 710 µM) | 1000 (≈ 710 µM) | > 1000 | > 1000 | 1000 (≈ 710 µM) | 1000 (≈ 710 µM) | 1000 (≈ 710 µM) | 1000 (≈ 710 µM) | 1000 (≈ 710 µM)
6 | CC1=C(CC[C@@H](C)CO[C@@H]2O[C@H](CO)[C@@H](O)[C@H](O)[C@H]2O)O[C@H]2C[C@H]3[C@@H]4CC[C@H]5C[C@@H](O[C@@H]6O[C@H](CO)[C@H](O[C@@H]7O[C@H](CO)[C@@H](O)[C@H](O[C@@H]8O[C@H](CO)[C@@H](O)[C@H](O)[C@H]8O)[C@H]7O[C@@H]7O[C@H](CO)[C@@H](O)[C@H](O[C@@H]8O[C@H](CO)[C@@H](O)[C@H](O)[C@H]8O)[C@H]7O)[C@H](O)[C@H]6O)[C@H](O)C[C@]5(C)[C@H]4CC[C@]3(C)[C@@H]12 [Capsicoside F] | > 1000 | 1000 (≈ 711 µM) | > 1000 | > 1000 | 1000 (≈ 711 µM) | > 1000 | 1000 (≈ 711 µM) | 1000 (≈ 711 µM) | > 1000 | > 1000 | 1000 (≈ 711 µM) | 1000 (≈ 711 µM) | > 1000 | > 1000 | 1000 (≈ 711 µM) |  |  |  | 
7 | C[C@H](CCC1(O)O[C@H]2C[C@H]3[C@@H]4CC[C@H]5C[C@@H](O[C@@H]6O[C@H](CO)[C@H](O[C@@H]7O[C@H](CO)[C@@H](O)[C@H](O[C@@H]8OC[C@@H](O)[C@H](O)[C@H]8O)[C@H]7O[C@@H]7O[C@H](CO)[C@@H](O)[C@H](O)[C@H]7O)[C@H](O)[C@H]6O)CC[C@]5(C)[C@H]4CC[C@]3(C)[C@H]2[C@@H]1C)CO[C@@H]1O[C@H](CO)[C@@H](O)[C@H](O)[C@H]1O (stereo not given in full) [TIMOSAPONIN I2] | > 1000 | 1000 (≈ 823 µM) | > 1000 | > 1000 | 1000 (≈ 823 µM) | > 1000 | 1000 (≈ 823 µM) | 1000 (≈ 823 µM) | > 1000 | > 1000 | 1000 (≈ 823 µM) | 1000 (≈ 823 µM) | > 1000 | > 1000 | 1000 (≈ 823 µM) | 1000 (≈ 823 µM) | 1000 (≈ 823 µM) | > 1000 | > 1000
